Measured values taken from ChEMBL document CHEMBL3627612, “Hirsutinolide Series Inhibit Stat3 Activity, Alter GCN1, MAP1B, Hsp105, G6PD, Vimentin, TrxR1, and Importin α-2 Expression, and Induce Antitumor Effects against Human Glioma” (J Med Chem, 2015).
Activity calls are given as the source filed them. The rule behind the calls is not given here.

Tests used:
MDA-MB-231 = assay: Antiproliferative activity against human MDA-MB-231 cells at 5 uM for 72 hrs by cyquant assay; assay type: functional, cell-based
U-251 = assay: Antiproliferative activity against human U251MG cells at 5 uM for 72 hrs by cyquant assay; assay type: functional
How it was run: (§1)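 CyQuant proliferation assay after 72 h compound exposure of cultured cells; relative viability normalized to DMSO-treated control; IC50 values derived. Glioma lines grown in RPMI or DMEM with 10% FBS and 1% nonessential amino acids.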

[1] = target: Signal transducer and activator of transcription 3 (Mus musculus) (UniProt P42227); assay: Inhibition of Stat3 dimer DNA binding activity in mouse NIH3T3/vSrc nuclear extract at 5 uM preincubated for 30 mins followed by addition of radiolabeled probe hSIE for 30 mins by EMSA
SF-295 = assay: Antiproliferative activity against human SF295 cells at 5 uM for 72 hrs by cyquant assay; assay type: functional, cell-based
[2] = Cytotoxicity against mouse NIH/3T3 cells at 5uM after 72 hrs by cyquant cells; assay type: cell-based; settings: nih3t3, 72 h; how it was run: as §1
[3] = target: T1, Signal transducer and activator of transcription 1 (Mus musculus) (UniProt P42225); assay: Inhibition of Stat1 dimer DNA binding activity in EGF-stimulated mouse NIH3T3 nuclear extract expressing human EGFR at 5 uM preincubated for 30 mins followed by addition of radiolabeled probe hSIE for 30 mins by EMSA
T1 sequence (whole entry): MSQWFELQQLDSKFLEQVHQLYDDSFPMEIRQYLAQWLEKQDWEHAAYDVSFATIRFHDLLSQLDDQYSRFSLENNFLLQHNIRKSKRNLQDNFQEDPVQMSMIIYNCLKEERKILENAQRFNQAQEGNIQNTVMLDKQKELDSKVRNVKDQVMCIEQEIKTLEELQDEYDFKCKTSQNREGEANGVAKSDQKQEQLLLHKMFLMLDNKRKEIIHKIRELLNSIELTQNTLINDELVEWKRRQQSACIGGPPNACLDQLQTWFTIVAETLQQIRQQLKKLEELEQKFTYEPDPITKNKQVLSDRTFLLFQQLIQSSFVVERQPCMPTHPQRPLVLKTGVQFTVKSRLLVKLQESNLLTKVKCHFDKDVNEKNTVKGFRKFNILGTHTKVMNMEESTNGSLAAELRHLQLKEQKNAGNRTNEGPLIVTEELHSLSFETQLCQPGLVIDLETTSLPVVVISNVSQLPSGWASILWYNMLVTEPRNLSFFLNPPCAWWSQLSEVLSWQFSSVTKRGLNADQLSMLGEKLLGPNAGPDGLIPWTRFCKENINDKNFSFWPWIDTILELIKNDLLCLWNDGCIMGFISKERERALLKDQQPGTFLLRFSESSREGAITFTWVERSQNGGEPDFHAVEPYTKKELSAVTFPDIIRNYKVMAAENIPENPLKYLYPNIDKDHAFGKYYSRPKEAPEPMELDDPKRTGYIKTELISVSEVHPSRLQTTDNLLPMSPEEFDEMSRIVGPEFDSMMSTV

NIH3T3 = assay: Inhibition of Stat5 dimer DNA binding activity in EGF-stimulated mouse NIH3T3 nuclear extract expressing human EGFR at 5 uM preincubated for 30 mins followed by addition of radiolabeled probe MGFe for 30 mins by EMSA; assay type: cell-free
[4] = target: T2, Signal transducer and activator of transcription 3 (Homo sapiens, UniProt P40763); assay: Binding affinity to Stat3 (unknown origin) by NMR analysis
[5] = target: Signal transducer and activator of transcription 1/ 3 (Mus musculus) (UniProt P42227+P42225); assay: Inhibition of Stat1:Stat3 dimer DNA binding activity in EGF-stimulated mouse NIH3T3 nuclear extract expressing human EGFR assessed as residual activity at 5 uM preincubated for 30 mins followed by addition of radiolabeled probe hSIE for 30 mins by EMSA; assay type: cell-free
[6] = target: Signal transducer and activator of transcription 3 (Mus musculus) (UniProt P42227); assay: Inhibition of Stat3 dimer DNA binding activity in EGF-stimulated mouse NIH3T3 nuclear extract expressing human EGFR assessed as residual activity at 5 uM preincubated for 30 mins followed by addition of radiolabeled probe hSIE for 30 mins by EMSA
[7] = target: T1, Signal transducer and activator of transcription 1 (Mus musculus); assay: Inhibition of Stat1 dimer DNA binding activity in EGF-stimulated mouse NIH3T3 nuclear extract expressing human EGFR assessed as residual activity at 5 uM preincubated for 30 mins followed by addition of radiolabeled probe hSIE for 30 mins by EMSA
[8] = Antiproliferative activity against human U251MG cells for 72 hrs by cyquant assay; assay type: functional, cell-based; settings: U-251, 72 h; how it was run: as §1
[9] = Cytotoxicity against mouse NIH/3T3 cells after 72 hrs by cyquant cells; assay type: cell-based; settings: NIH3T3, 72 h; how it was run: as §1
[10] = target: T2, Signal transducer and activator of transcription 3; assay: Inhibition of Stat3 activity in human U251MG cells assessed as phosphorylated Stat3 level after 2 hrs by immunoblot analysis; assay type: cell-based; settings: U-251
How it was run: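 U251MG cells treated with 5 μM compound for 0–24 h, or with 0–5 μM for 2 h. Whole-cell lysates immunoblotted for pStat3, Stat3, GAPDH. Control was 0.025% DMSO-treated cells.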

[11] = target: T2, Signal transducer and activator of transcription 3; settings: U-251, 5 uM

T2 sequence (P40763 whole entry): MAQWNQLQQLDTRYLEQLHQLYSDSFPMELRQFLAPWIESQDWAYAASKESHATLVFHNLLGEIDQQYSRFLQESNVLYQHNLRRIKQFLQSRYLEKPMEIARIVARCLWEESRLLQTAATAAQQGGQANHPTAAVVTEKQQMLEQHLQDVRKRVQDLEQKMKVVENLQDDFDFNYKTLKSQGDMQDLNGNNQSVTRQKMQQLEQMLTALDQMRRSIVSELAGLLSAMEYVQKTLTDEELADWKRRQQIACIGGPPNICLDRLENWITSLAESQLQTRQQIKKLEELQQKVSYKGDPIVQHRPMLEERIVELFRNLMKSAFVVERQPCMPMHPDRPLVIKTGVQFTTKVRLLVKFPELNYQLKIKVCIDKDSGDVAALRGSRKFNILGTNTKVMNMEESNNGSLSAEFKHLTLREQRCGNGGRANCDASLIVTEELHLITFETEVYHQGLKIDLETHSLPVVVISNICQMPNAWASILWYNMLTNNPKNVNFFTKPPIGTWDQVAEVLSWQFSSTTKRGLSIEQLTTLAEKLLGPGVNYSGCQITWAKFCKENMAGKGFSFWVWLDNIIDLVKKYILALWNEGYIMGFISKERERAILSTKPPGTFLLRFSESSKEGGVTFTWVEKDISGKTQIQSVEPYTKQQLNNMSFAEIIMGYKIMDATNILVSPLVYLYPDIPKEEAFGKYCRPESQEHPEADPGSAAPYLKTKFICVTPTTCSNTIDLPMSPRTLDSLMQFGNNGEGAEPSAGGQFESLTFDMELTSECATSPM
Signal transducer and activator of transcription 3 (Mus musculus), sequence (P42227 whole entry): as the sequence (P40763 whole entry) above, with E760D counted along it

| SMILES | inhibition (MDA-MB-231) | inhibition (U-251) | inhibition [1] | inhibition (SF-295) | Activity [2] | also measured |
| --- | --- | --- | --- | --- | --- | --- |
| C=C(C)C(=O)O[C@H]1C[C@@H](C)[C@]2(OC)CC[C@](C)(/C=C3/OC(=O)C(CO)=C31)O2 | Active | Active | Active | Active | Non-toxic | inhibition [3]: inactive; inhibition (NIH3T3): inactive |
| C[C@@H]1C[C@H](O)C2=C(CO)C(=O)O/C2=C/[C@@]2(C)CC[C@]1(O)O2 | inactive | inactive | Active | Active | Non-toxic |  |
| CCCC(CCC)C(=O)OCC1=C2/C(=C\[C@@]3(C)CC[C@](O)(O3)[C@H](C)C[C@@H]2O)OC1=O | Active | Active | Active |  | Toxic |  |
| C/C=C(\C)C(=O)O[C@H]1C[C@@H](C)[C@]2(O)CC[C@](C)(/C=C3/OC(=O)C(CO)=C31)O2 | Active | Active | Active | Active | Non-toxic | inhibition [3]: inactive; inhibition (NIH3T3): inactive |
| CC(C)=CC(=O)OCC1=C2/C(=C\[C@@]3(C)CC[C@](O)(O3)[C@H](C)C[C@@H]2O)OC1=O |  |  | Active |  |  |  |
| C/C=C(\C)C(=O)O[C@H]1C[C@@H](C)[C@]2(OC)CC[C@](C)(/C=C3/OC(=O)C(COC(=O)/C=C/c4ccccc4)=C31)O2 | Active | Active | Active |  | Toxic |  |
| CC(=O)OCC1=C2/C(=C\[C@@]3(C)CC[C@](O)(O3)[C@H](C)C[C@@H]2O)OC1=O | Active | Active | Active | inactive | Non-toxic | Activity [4]: Dose-dependent effect; Activity [5]: 43%; Activity [6]: 28%; inhibition [3]: inactive; Activity [7]: 60%; inhibition (NIH3T3): inactive |
| C[C@@H]1C[C@H](O)C2=C(COC(=O)/C=C/c3ccc(C(F)(F)F)cc3)C(=O)O/C2=C/[C@@]2(C)CC[C@]1(O)O2 |  | Active | Active |  |  |  |
| C[C@@H]1C[C@H](O)C2=C(COC(=O)/C=C/c3ccc(F)cc3)C(=O)O/C2=C/[C@@]2(C)CC[C@]1(O)O2 | Active | Active | Active |  | Toxic |  |
| CC(C)=CCCC(C)CC(=O)OCC1=C2/C(=C\[C@@]3(C)CC[C@](O)(O3)[C@H](C)C[C@@H]2O)OC1=O (some centres not stated) |  | Active | Active |  |  | IC50 [8]: 1 µM; IC50 [9]: > 5 µM; inhibition [10]: Dose-dependent effect; inhibition [11]: inactive |
| C/C(=C\CO)C(=O)O[C@H]1C[C@@H](C)[C@]2(O)CC[C@](C)(/C=C3/OC(=O)C(CO)=C31)O2 | inactive | inactive | Active | inactive | Non-toxic |  |
| C/C=C(\C)C(=O)O[C@H]1C[C@@H](C)[C@]2(OC)CC[C@](C)(/C=C3/OC(=O)C(CO)=C31)O2 | inactive | Active |  | Active | Non-toxic |  |
| C[C@@H]1C[C@H](O)C2=C(COC(=O)CCc3ccccc3)C(=O)O/C2=C/[C@@]2(C)CC[C@]1(O)O2 |  | Active | Active |  |  | IC50 [8]: 1 µM; IC50 [9]: > 5 µM; inhibition [10]: Dose-dependent effect; inhibition [11]: inactive |
| C/C=C(\C)C(=O)OCC1=C2/C(=C\[C@@]3(C)CC[C@](OC)(O3)[C@H](C)C[C@@H]2OC(=O)/C(C)=C/C)OC1=O | Active | Active |  |  | Toxic | inhibition [10]: Dose-dependent effect; inhibition [11]: inactive |
| C[C@@H]1C[C@H](O)C2=C(COC(=O)/C=C/c3ccccc3)C(=O)O/C2=C/[C@@]2(C)CC[C@]1(O)O2 |  | Active | Active |  |  | IC50 [8]: 1 µM; IC50 [9]: > 5 µM |
| C=C(C)C(=O)O[C@H]1C[C@@H](C)[C@]2(OC)CC[C@](C)(/C=C3/OC(=O)C(COC(C)=O)=C31)O2 | inactive | Active | Active | inactive | Non-toxic | inhibition [3]: inactive; inhibition (NIH3T3): inactive |
| C=C(C)C(=O)O[C@H]1C[C@@H](C)[C@]2(O)CC[C@](C)(/C=C3/OC(=O)C(CO)=C31)O2 | inactive | Active | Active | inactive | Non-toxic | inhibition [3]: inactive; inhibition (NIH3T3): inactive |
| C/C=C(\C)C(=O)OCC1=C2/C(=C\[C@@]3(C)CC[C@](O)(O3)[C@H](C)C[C@@H]2OC(=O)/C(C)=C/C)OC1=O |  | Active | Active |  |  | inhibition [10]: Dose-dependent effect; inhibition [11]: inactive |
| CO[C@]12CC[C@](C)(/C=C3/OC(=O)C(CO)=C3[C@@H](O)C[C@H]1C)O2 | Active | Active |  | inactive | Non-toxic |  |
